{"source": "paper PMC3107129", "about": "(Nature chemical biology, 2010)", "key": {"K15A-TTR [1]": {"target": "T1, K15A-TTR (Homo sapiens, UniProt P02766, K35A)", "assay": "non-covalent binding to K15A-TTR", "conditions": "out of a maximum of 2 eq.; immunocapture, high-pH dissociation, HPLC"}, "K15A-TTR [2]": {"target": "T1, K15A-TTR", "assay": "reaction with K15A-TTR homotetramer by RP-HPLC", "type": "binding", "conditions": "compound 7.2 μM, 18 h, 25 °C"}, "recombinant WT-TTR": {"target": "recombinant WT-TTR (Homo sapiens, UniProt P02766)", "assay": "conjugation of recombinant WT-TTR by RP-HPLC", "type": "binding", "conditions": "for conjugation half-life (t50) with WT-TTR: recombinant WT-TTR, C18-RP-HPLC"}, "[3]": {"target": "TTR in human blood plasma (Homo sapiens, UniProt P02766)", "assay": "covalent modification of TTR in human blood plasma ex vivo", "type": "binding", "conditions": "compound 10.8 μM, 37 °C, maximum 50% (2/4 subunits)", "procedure,_shortened": "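Test compound at 10.8 μM final, from DMSO stock, incubated with human plasma (TTR 3.6–5.4 μM) for 24 h at 37 °C with rocking. Plasma pre-cleared on plain sepharose for 1 h at 4 °C. TTR immunocaptured on anti-TTR sepharose for 20 min at 4 °C, then washed with Tris-saline ± 0.05% saponin. Eluted with 100 mM triethylamine, pH 11.5. C18 RP-HPLC, 45-min 0.1% TFA water→acetonitrile gradient; at most 2/4 subunits modifiable.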"}, "[4]": {"system": "IMR-32 human neuroblastoma cells", "conditions": "cited from earlier work"}, "K15A-TTR [5]": {"target": "T1, K15A-TTR", "assay": "K15A-TTR fibril formation at pH 4.4 with non-covalent stabilizers", "type": "biochemical", "conditions": "compound 7.2 μM, 72 h"}}, "data": [{"smiles": "Cc1cc(/C=C/c2cccc(C(=O)Oc3ccc(F)cc3)c2)cc(C)c1O", "note": "[Compound 4]", "values": [{"measurement": "equivalents non-covalently bound to K15A-TTR homotetramer", "setting": "K15A-TTR [1]", "value": 1.4, "unit": "eq."}, {"measurement": "reaction with K15A-TTR", "setting": "K15A-TTR [2]", "value": "no reaction could be detected"}]}, {"smiles": "O=C(Sc1ccccc1)c1cccc(/C=C/c2cc(Br)c(O)c(Br)c2)c1", "note": "[Compound 1]", "values": [{"measurement": "conjugation half-life (t50) with WT-TTR", "setting": "recombinant WT-TTR", "value": 143, "unit": "min"}, {"measurement": "% Modification of TTR subunits in Human Blood Plasma", "setting": "[3]", "value": "36% (±0.4%)"}]}, {"smiles": "Cc1cc(/C=C/c2cccc(C(=O)Oc3ccccc3[N+](=O)[O-])c2)cc(C)c1O", "note": "[Compound 3]", "values": [{"measurement": "conjugation half-life (t50) with WT-TTR", "setting": "recombinant WT-TTR", "value": "5 to 15", "unit": "min"}, {"measurement": "% Modification of TTR subunits in Human Blood Plasma", "setting": "[3]", "value": "49% (±0.7%)"}]}, {"smiles": "Cc1cc(/C=C/c2ccc(C(=O)Oc3ccc(F)cc3)cc2)cc(C)c1O", "note": "[Compound 7]", "values": [{"measurement": "conjugation yield with WT-TTR", "setting": "recombinant WT-TTR; WT-TTR […], compound 7.2 μM, 18 h, 25 °C", "value": "lower modification yield"}]}, {"smiles": "Cc1cc(/C=C/c2ccc(C(=O)Oc3ccccc3[N+](=O)[O-])cc2)cc(C)c1O", "note": "[Compound 6]", "values": [{"measurement": "reaction with K15A-TTR", "setting": "K15A-TTR [2]", "value": "more non-chemoselective conjugation"}]}, {"smiles": "Oc1ccc(/C=C/c2cc(O)cc(O)c2)cc1", "note": "[resveratrol]", "values": [{"measurement": "prevention of amyloid-formation-associated cytotoxicity", "setting": "[4]", "value": "known to prevent amyloid-formation-associated cytotoxicity"}]}, {"smiles": "Cc1cc(/C=C/c2cccc(C(=O)Sc3ccccc3)c2)cc(C)c1O", "note": "[Compound 2]", "values": [{"measurement": "conjugation half-life (t50) with WT-TTR", "setting": "recombinant WT-TTR", "value": "5 to 15", "unit": "min"}, {"measurement": "% Modification of TTR subunits in Human Blood Plasma", "setting": "[3]", "value": "48% (±1.3%)"}]}, {"smiles": "Cc1cc(/C=C/c2ccccc2)cc(C)c1O", "note": "[Compound 9]", "values": [{"measurement": "stabilization of K15A-TTR against fibril formation", "setting": "K15A-TTR [5]", "value": "additional stabilization of K15A-TTR was observed"}]}, {"smiles": "Cc1cc(/C=C/c2cccc(C(=O)O)c2)cc(C)c1O", "note": "[Compound 8]", "values": [{"measurement": "stabilization of K15A-TTR against fibril formation", "setting": "K15A-TTR [5]", "value": "additional stabilization of K15A-TTR was observed"}]}]}
